Laboratory results published in ChEMBL document CHEMBL1123915, “Macrolides with gastrointestinal motor stimulating activity” (1987).
Values after ≈ are worked out from the molar mass of the structure shown.

What was measured:
Bacillus subtilis = assay: Antibacterial activity against Bacillus subtilis ATCC 6633; type: functional
Method in brief: (§1)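 MIC determined by agar dilution. Strains as listed on each line.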

Klebsiella pneumoniae = assay: Antibacterial activity against Klebsiella pneumoniae ATCC 10031; type: functional; method in brief: as §1
Escherichia coli = assay: Antibacterial activity against Escherichia coli NIHJ; type: functional; method in brief: as §1
Bacillus cereus = assay: Antibacterial activity against Bacillus cereus IFO 3001; type: functional; method in brief: as §1
Canis familiaris = assay: Evaluated for gastrointestinal motor stimulating (GMS) activity in dog estimated in vivo by 2 x 2 points parallel line assay. Activity of EM-A was assumed to be 1; type: functional, Canis lupus familiaris
Method in brief: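 Fasted conscious dogs carried chronically implanted serosal force transducers recording circular muscle contraction in the gastric body, antrum and small intestine. Dosing was an intravenous bolus 10–15 min after interdigestive gastric contractions ended. Antral contractile waves were integrated for 10 min from injection. Relative potency came from a 2 × 2 parallel line assay with five animals per dose, using EM as the reference in each assay.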

Staphylococcus aureus = assay: Antibacterial activity against Staphylococcus aureus ATCC 6538P; type: functional; method in brief: as §1

Structure (SMILES) | MIC (Bacillus subtilis) | MIC (Klebsiella pneumoniae) | MIC (Escherichia coli) | MIC (Bacillus cereus) | MIC (Staphylococcus aureus) | GMS activity (Canis familiaris)
CC[C@H]1OC(=O)[C@H](C)[C@@H](O[C@H]2C[C@@](C)(OC)[C@@H](O)[C@H](C)O2)[C@H](C)[C@@H](O[C@@H]2O[C@H](C)C[C@H](N(C)C)[C@H]2O)[C@](C)(O)C[C@@H](C)C(=O)[C@H](C)[C@@H](O)[C@]1(C)O [ERYTHROMYCIN] | 0.1 µg/mL (≈ 0.136 µM) | 6.25 µg/mL (≈ 8.52 µM) | 12.5 µg/mL (≈ 17 µM) | 0.1 µg/mL (≈ 0.136 µM) | 0.2 µg/mL (≈ 0.273 µM) | 1
CCC1OC(=O)C(C)C(O[C@H]2C[C@@](C)(OC)[C@@H](O)[C@@H](C)O2)C(C)[C@@H](O[C@@H]2O[C@H](C)C[C@@H]([N+](C)(C)CC)[C@H]2O)[C@]2(C)CC(C)=C(O2)[C@H](C)[C@@H](O)[C@]1(C)O.[I-] (stereo not given in full) | > 100 µg/mL | > 100 µg/mL | > 100 µg/mL | > 100 µg/mL | > 100 µg/mL | 111
CCC1OC(=O)C(C)C(O[C@H]2C[C@@](C)(OC)[C@@H](O)[C@@H](C)O2)C(C)[C@@H](O[C@@H]2O[C@H](C)C[C@@H](N(C)CC)[C@H]2O)[C@]2(C)CC(C)=C(O2)[C@H](C)[C@@H](O)[C@]1(C)O (stereo not given in full) | > 100 µg/mL | > 100 µg/mL | > 100 µg/mL | > 100 µg/mL | > 100 µg/mL | 18
C#CC[N+](C)(C)[C@@H]1C[C@@H](C)O[C@@H](O[C@@H]2C(C)C(O[C@H]3C[C@@](C)(OC)[C@@H](O)[C@@H](C)O3)C(C)C(=O)OC(CC)[C@@](C)(O)[C@H](O)[C@@H](C)C3=C(C)C[C@]2(C)O3)[C@@H]1O.[Br-] (stereo not given in full) | 100 µg/mL | > 100 µg/mL | > 100 µg/mL | 100 µg/mL | 100 µg/mL | 2890
C=CC[N+](C)(C)[C@@H]1C[C@@H](C)O[C@@H](O[C@@H]2C(C)C(O[C@H]3C[C@@](C)(OC)[C@@H](O)[C@@H](C)O3)C(C)C(=O)OC(CC)[C@@](C)(O)[C@H](O)[C@@H](C)C3=C(C)C[C@]2(C)O3)[C@@H]1O.[Br-] (stereo not given in full) | > 100 µg/mL | > 100 µg/mL | > 100 µg/mL | > 100 µg/mL | 100 µg/mL | 256
CCC1OC(=O)C(C)C(OC2CC(C)(OC)C(O)C(C)O2)C(C)[C@@H](OC2OC(C)CC([N+](C)(C)C)C2O)[C@]2(C)C[C@@H](C)C(O2)[C@H](C)[C@@H](O)[C@]1(C)O.[I-] (stereo not given in full) | > 100 µg/mL | > 100 µg/mL | > 100 µg/mL | > 100 µg/mL | > 100 µg/mL | 65

Continued, in another order:

MIC (Bacillus subtilis) | MIC (Klebsiella pneumoniae) | MIC (Escherichia coli) | MIC (Bacillus cereus) | MIC (Staphylococcus aureus) | Structure (SMILES) | GMS activity (Canis familiaris)
100 µg/mL | > 100 µg/mL | > 100 µg/mL | 100 µg/mL | 100 µg/mL | C=CC[N+](C)(C)C1CC(C)OC(O[C@@H]2C(C)C(OC3CC(C)(OC)C(O)C(C)O3)C(C)C(=O)OC(CC)[C@@](C)(O)[C@H](O)[C@@H](C)C3O[C@@]2(C)C[C@H]3C)C1O.[Br-] (stereo not given in full) | 115
25 µg/mL (≈ 34.9 µM) | > 100 µg/mL | > 100 µg/mL | 25 µg/mL (≈ 34.9 µM) | 50 µg/mL (≈ 69.8 µM) | CC[C@H]1OC(=O)[C@H](C)[C@@H](O[C@H]2C[C@@](C)(OC)[C@@H](O)[C@H](C)O2)[C@H](C)[C@@H](O[C@@H]2O[C@H](C)C[C@H](N(C)C)[C@H]2O)[C@@]2(C)CC(C)=C(O2)[C@H](C)[C@@H](O)[C@]1(C)O | 10
> 100 µg/mL | > 100 µg/mL | > 100 µg/mL | > 100 µg/mL | > 100 µg/mL | C#CC[N+](C)(C)C1CC(C)OC(O[C@@H]2C(C)C(OC3CC(C)(OC)C(O)C(C)O3)C(C)C(=O)OC(CC)[C@@](C)(O)[C@H](O)[C@@H](C)C3O[C@@]2(C)C[C@H]3C)C1O.[Br-] (stereo not given in full) | 202
> 100 µg/mL | > 100 µg/mL | > 100 µg/mL | > 100 µg/mL | > 100 µg/mL | CCC1OC(=O)C(C)C(O[C@H]2C[C@@](C)(OC)[C@@H](O)[C@@H](C)O2)C(C)[C@@H](O[C@@H]2O[C@H](C)C[C@@H]([N+](C)(C)C)[C@H]2O)[C@]2(C)CC(C)=C(O2)[C@H](C)[C@@H](O)[C@]1(C)O.[I-] (stereo not given in full) | 21
